# Laboratory results from PubChem BioAssay AID493180 (Broad Institute, 2011).
# Where “and” joins values, the source holds several entries; their conditions need not be identical. Equal entries are not always repeated. Calls of active or inactive are those of the source.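 How the source made its calls: active means fitted curve reaching 40% activation at or below the top valid tested dose; inactive means the rest, or activity counter to the expected direction.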
# Test system: not listed separately
# Assay: HRE-driven luciferase induction, U2OS – cell-based, luminescence, dry powder, set 3, dose response (AID 493180)
# Conditions: U2OS HRE-luciferase reporter, luminescence, HIF pathway activation; at 38 µM (top of the series)
# In short: (§1)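 System: U2OS 3xHRE-luciferase reporter cells / Quantity: 6,000 U2OS reporter cells per well / Doses: 8-point series in 3-fold steps, 7.5 mM top stock / Measured by: luciferase luminescence measured with Steady-Glo reagent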
row,SMILES,activation
1,O=C(c1cc(-c2ccccc2)on1)N1CCN(c2ccncc2)CC1,-1.02% (inactive)
2,O=C(NC1CCc2ccccc2C1)c1cc(-c2ccccc2)on1 (stereo not drawn),-0.627% (inactive)
3,N#CC1(c2ccccc2)CCN(Cc2ccc(O)c3ncccc23)CC1,6.8% (inactive)
4,Oc1ccc(CNC2CCc3ccccc32)c2cccnc12 (stereo not drawn),11.5% (inactive)
5,Oc1ccc(CN2CCC(Cc3ccccc3)CC2)c2cccnc12,22.2% (inactive)
6,Cc1cccc(NC(=O)c2cc(-c3ccccc3)on2)n1,1.4% (inactive)
7,O=C(c1cc(-c2ccccc2)on1)N1CCC(N2CCCC2)CC1,0.044% (inactive)
8,O=C(Nc1nnc(-c2ccccc2)s1)c1cc(-c2ccccc2)on1,0.329% (inactive)
9,O=C(Nc1ncc(-c2ccccc2)o1)c1cc(-c2ccccc2)on1,-0.837% (inactive)
10,O=C(Nc1ncc2ccccc2n1)c1cc(-c2ccccc2)on1,2.48% (inactive)
11,Cc1cccc(CNC(=O)c2cc(-c3ccccc3)on2)c1,-1.13% (inactive)
12,O=C(NCC1CCCCC1)c1cc(-c2ccccc2)on1,3.45% (inactive)
13,CN1CCN(C(=O)c2cc(-c3ccccc3)on2)CC1,-0.645% (inactive)
14,Cn1c(-c2ccccc2)cnc1NC(=O)c1cc(-c2ccccc2)on1,0.636% (inactive)
15,CC1CN(Cc2ccc(O)c3ncccc23)CC(C)O1 (stereo not drawn),2.27% (inactive)
16,Cc1ccc(NC(=O)c2cc(-c3ccccc3)on2)cn1,1.37% (inactive)
17,Cc1ccc(CNC(=O)c2cc(-c3ccccc3)on2)cc1,-0.867% (inactive)
18,Oc1ccc(CN2CCc3ccccc3C2)c2cccnc12,1.34% (inactive)
19,Cn1c(NC(=O)c2cc(-c3ccccc3)on2)nc2ccccc21,0.384% (inactive)
20,Cc1ccccc1CNC(=O)c1cc(-c2ccccc2)on1,1.28% (inactive)
21,CC(C)(C)CCNC(=O)c1cc(-c2ccccc2)on1,19.3% (inactive)
22,O=C(Nc1cnc2ccccc2c1)c1cc(-c2ccccc2)on1,0.049% (inactive)
23,O=C(NCc1ccccc1)c1cc(-c2ccccc2)on1,0.892% (inactive)
24,CN(C)CCNC(=O)c1cc(-c2ccccc2)on1,1.68% (inactive)
25,O=C(NC1Cc2ccccc2C1)c1cc(-c2ccccc2)on1,2.88% (inactive)

# Test system: U2OS HRE-luciferase reporter, luminescence, HIF pathway activation
# Assay: as above
# Conditions: not given
# In short: as §1
row,SMILES,AC40
1,Cc1cccc(CNc2nc(-c3ccccn3)nnc2-c2ccccc2)c1,4.5 µM
2,c1ccc(-c2csc(Nc3nc(-c4ccccn4)nnc3-c3ccccc3)n2)cc1,1.39 µM
3,OCC1CCN(Cc2ccc(O)c3ncccc23)CC1,> 4.6 µM (inactive)
4,c1ccc(-c2nnc(-c3ccccn3)nc2NCc2ccccn2)cc1,22 µM
5,c1ccc(-c2nnc(-c3ccccn3)nc2NCC2CC2)cc1,7.63 µM
6,C[C@H](Nc1nc(-c2ccccn2)nnc1-c1ccccc1)C1CCCCC1,2.59 µM
7,c1ccc(CCNc2nc(-c3ccccn3)nnc2-c2ccccc2)cc1,2.69 µM
8,COc1ccccc1N1CCN(Cc2ccc(O)c3ncccc23)CC1,> 38 µM (inactive)
9,O=C(NCCCO)c1cc(-c2ccccc2)on1,> 38 µM (inactive)
10,c1ccc(-c2nnc(-c3ccccn3)nc2N2CCC(c3ccccc3)C2)cc1 (stereo not drawn),2.54 µM
11,O=C(Nc1nc(-c2ccccc2)cs1)c1cc(-c2ccccc2)on1,> 4.6 µM (inactive)
12,OCCCNc1nc(-c2ccccn2)nnc1-c1ccccc1,22.2 µM
13,c1ccc(-c2nnc(-c3ccccn3)nc2Nc2cnc3ccccc3n2)cc1,7.45 µM
14,CC(Nc1nc(-c2ccccn2)nnc1-c1ccccc1)c1ccccc1 (stereo not drawn),1.94 µM
15,Cc1ccc(Nc2nc(-c3ccccn3)nnc2-c2ccccc2)cn1,13.6 µM
16,c1ccc(-c2nnc(-c3ccccn3)nc2NCCN2CCOCC2)cc1,15.3 µM
17,O=C(NCC1CC1)c1cc(-c2ccccc2)on1,31 µM
18,C[C@@H](Nc1nc(-c2ccccn2)nnc1-c1ccccc1)C1CCCCC1,5.21 µM
19,c1ccc(-c2nnc(-c3ccccn3)nc2NCCCN2CCOCC2)cc1,7.33 µM
20,COc1ccc(CNc2nc(-c3ccccn3)nnc2-c2ccccc2)cc1,3.7 µM
21,CC(C)(C)CCNc1nc(-c2ccccn2)nnc1-c1ccccc1,3.2 µM and 1.8 µM

row,SMILES,AC40
1,Cc1cccc(Nc2nc(-c3ccccn3)nnc2-c2ccccc2)n1,14.2 µM
2,CN1CCN(c2nc(-c3ccccn3)nnc2-c2ccccc2)CC1,21.7 µM
3,c1ccc(-c2nnc(-c3ccccn3)nc2NCC2CCCCC2)cc1,3.5 µM
4,c1ccc(-c2nnc(Nc3nc(-c4ccccn4)nnc3-c3ccccc3)s2)cc1,25.3 µM
5,O=C(NCCCCO)c1cc(-c2ccccc2)on1,12 µM
6,O=C(Nc1ccc2ccccc2n1)c1cc(-c2ccccc2)on1,> 4.6 µM (inactive)
7,O=C(c1cc(-c2ccccc2)on1)N1CCC(N2CCOCC2)CC1,> 4.6 µM (inactive)
8,O=C(NCCCn1ccnc1)c1cc(-c2ccccc2)on1,28.9 µM
9,c1ccc(-c2cnc(Nc3nc(-c4ccccn4)nnc3-c3ccccc3)s2)cc1,> 4.6 µM (inactive)
10,c1ccc(-c2nnc(-c3ccccn3)nc2N2CCC(N3CCOCC3)CC2)cc1,7.47 µM
11,Oc1ccc(CN2CCc3ccccc3C2)c2cccnc12,14.1 µM
12,O=C(NCCN1CCCCC1)c1cc(-c2ccccc2)on1,2.5 µM
13,Cc1ccccc1CNc1nc(-c2ccccn2)nnc1-c1ccccc1,5.58 µM
14,Oc1ccc(CN2CCC3CCCCC3C2)c2cccnc12 (stereo not drawn),34.8 µM
15,O=C(c1cc(-c2ccccc2)on1)N1CCC(CO)CC1,> 4.6 µM (inactive)
16,c1ccc(-c2nnc(-c3ccccn3)nc2NCC2CCOCC2)cc1,22.8 µM
17,CC(C)(C)OC(=O)N1CCN(Cc2ccc(O)c3ncccc23)CC1,> 4.6 µM (inactive)
18,c1ccc(-c2nnc(-c3ccccn3)nc2Nc2nc3ccccc3s2)cc1,5.89 µM
19,O=C(Nc1cn2ccccc2n1)c1cc(-c2ccccc2)on1,> 4.6 µM (inactive)
20,Cn1c(-c2ccccc2)cnc1Nc1nc(-c2ccccn2)nnc1-c1ccccc1,5.83 µM
21,O=C(c1cc(-c2ccccc2)on1)N1CCc2cccnc21,> 4.6 µM (inactive)

row,SMILES,AC40
1,c1ccc(-c2cccc(CNc3nc(-c4ccccn4)nnc3-c3ccccc3)c2)cc1,1 µM
2,c1ccc(CNc2nc(-c3ccccn3)nnc2-c2ccccc2)cc1,5.63 µM
3,c1ccc(-c2nnc(-c3ccccn3)nc2N2CCC(C3CCCCC3)C2)cc1 (stereo not drawn),1.5 µM
4,O=C(NCCN1CCOCC1)c1cc(-c2ccccc2)on1,> 38 µM (inactive)
5,Clc1cccc(CNc2nc(-c3ccccn3)nnc2-c2ccccc2)c1,2.21 µM
6,CCCCNC(=O)c1cc(-c2ccccc2)on1,> 38 µM (inactive)
7,C=CCNc1nc(-c2ccccn2)nnc1-c1ccccc1,7.74 µM
8,c1ccc(-c2nnc(-c3ccccn3)nc2NCCc2ccccn2)cc1,12.5 µM
9,O=C(Nc1nc2ccccc2s1)c1cc(-c2ccccc2)on1,> 1.5 µM (inactive)
10,C[C@@H](Nc1nc(-c2ccccn2)nnc1-c1ccccc1)c1ccccc1,5.22 µM
11,CC(C)(C)c1ccc(CNc2nc(-c3ccccn3)nnc2-c2ccccc2)cc1,2.15 µM
12,O=C(NCCCN1CCOCC1)c1cc(-c2ccccc2)on1,> 38 µM (inactive)
13,c1ccc(-c2ccc(CNc3nc(-c4ccccn4)nnc3-c3ccccc3)cc2)cc1,1.09 µM
14,c1ccc(-c2nnc(-c3ccccn3)nc2N2CCN(c3ccncc3)CC2)cc1,4.63 µM
15,Cc1ccc(CNc2nc(-c3ccccn3)nnc2-c2ccccc2)cc1C,2.12 µM
16,OCC1CCN(c2nc(-c3ccccn3)nnc2-c2ccccc2)CC1,21.1 µM
17,COc1cccc(CNc2nc(-c3ccccn3)nnc2-c2ccccc2)c1,2.83 µM
18,Cc1ccc(CNc2nc(-c3ccccn3)nnc2-c2ccccc2)cc1,3.58 µM
19,c1ccc(-c2nnc(-c3ccccn3)nc2NCc2cccnc2)cc1,16.3 µM
20,Oc1ccc(CNC2Cc3ccccc3C2)c2cccnc12,> 38 µM (inactive)
21,CN(C)c1nc(-c2ccccn2)nnc1-c1ccccc1,12.9 µM
